Laboratory results from ChEMBL document CHEMBL1157262, “A pyrimidine-beta-carboline and other alkaloids from Annona foetida with antileishmanial activity” (J Nat Prod, 2006).

Key:
[1] = system: Leishmania guyanensis; experiment: Antileishmanial activity against Leishmania guyanensis MHOM/BR/95/IOCL-2092 promastigotes after 24 hrs; format: functional, organism-based
Summary of the method: (§1)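 Promastigotes grown in Schneider's Drosophila medium with 20% (v/v) heat-inactivated FCS, harvested late-log; log-phase cells at 4.0 × 10⁶ cells/mL in 96-well trays, 26 °C, 95% air/5% CO₂. Compounds in DMSO, 160–0.16 μg/mL, triplicate per concentration. Viability counted by Neubauer chamber after 24 h; IC50 = concentration inhibiting growth 50%. Pentamidine positive control.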

[2] = system: Leishmania braziliensis; experiment: Antileishmanial activity against Leishmania braziliensis MHOM/BR/95/IOCL-2033 promastigotes after 24 hrs; format: functional, organism-based; summary of the method: as §1

| Compound | IC50 [1] [µM] | IC50 [2] [µM] |
| --- | --- | --- |
| N=C(N)c1ccc(OCCCCCOc2ccc(C(=N)N)cc2)cc1 [PENTAMIDINE] | 0.9 | 2.9 |
| O=C1c2ccccc2-c2c3c(cc4ccnc1c24)OCO3 [LIRIODENINE] | 21.5 | 58.5 |
| Nc1nccc(-c2nccc3c2[nH]c2ccccc23)n1 [ANNOMONTINE] | > 613 | 34.8 |
| COc1c(OC)c2c3c(nccc3c1OC)C(=O)c1ccccc1-2 [HOMOMOSCHATOLINE] | 104 | 321 |
| Nc1nccc(-c2nccc3c4ccccc4n(O)c23)n1 | 438 | 253 |
